Reference: ChEMBL document CHEMBL5356984 (RSC Med Chem, 2023)
Active and inactive are the calls of the source. The rule behind the calls is not given here.

How the values were obtained:
[1] = system: MCF7; assay: Induction of apoptosis in human MCF7 cells assessed as late apoptotic cells at 10 uM incubated for 36 hrs by Annexin V/PI staining based flow cytometry (reference value: 6.02 %); assay type: functional
[2] = system: SK-BR-3; assay: Induction of apoptosis in human SK-BR-3 cells assessed as early apoptotic cells at 20 uM incubated for 36 hrs by Annexin V/PI staining based flow cytometry (reference value: 2.73 %); assay type: functional
[3] = system: MCF7; assay: Antiproliferative activity against human MCF7 cells assessed as inhibition of cell viability measured after 48 hrs by MTT assay; assay type: functional, cell-based; details: MCF7, 48 h
Procedure, shortened: (§1)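 MTT cell viability read-out; IC50 obtained by non-linear regression of concentration–response data; values are mean ± SD of three independent experiments.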

[4] = system: MCF7; assay: Induction of apoptosis in human MCF7 cells assessed as viable cells at 10 uM incubated for 36 hrs by Annexin V/PI staining based flow cytometry (reference value: 90.5 %); assay type: functional; details: read-out: Activity
[5] = system: MCF7; assay: Induction of apoptosis in human MCF7 cells assessed as necrotic cells at 10 uM incubated for 36 hrs by Annexin V/PI staining based flow cytometry (reference value: 2.30 %); assay type: functional
[6] = system: MCF7; assay: Induction of apoptosis in human MCF7 cells assessed as early apoptotic cells at 5 uM incubated for 36 hrs by Annexin V/PI staining based flow cytometry (reference value: 1.13 %); assay type: functional
[7] = system: MCF7; assay: Induction of apoptosis in human MCF7 cells assessed as early apoptotic cells at 10 uM incubated for 36 hrs by Annexin V/PI staining based flow cytometry (reference value: 1.13 %); assay type: functional
[8] = target: T1, Heat shock protein HSP90 (Homo sapiens, UniProt P07900+P08238); assay: Inhibition of HSP90 in human MCF7 cells assessed as decrease in CDK4 level at 5 to 20 uM incubated for 48 hrs by Western blot analysis; assay type: cell-based; details: dose 5-20 µM
Procedure, shortened: (§2)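 MCF-7 or SKBr3 cells were exposed for 48 h, then trypsinised, PBS-washed and lysed in RIPA buffer with phosphatase and protease inhibitors. Cleared lysate (14 000 rpm, 4 °C, 15 min) was BCA-quantified, and 20 µg protein was run on SDS-PAGE and blotted. Blots were blocked in 5% milk, incubated with primary antibodies (1:1000) overnight at 4 °C, then HRP secondary, and developed by ECL. GAPDH (1:10000) was the loading control.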

[9] = system: SK-BR-3; assay: Induction of apoptosis in human SK-BR-3 cells assessed as viable cells at 10 uM incubated for 36 hrs by Annexin V/PI staining based flow cytometry (reference value: 90.4 %); assay type: functional; details: read-out: Activity
[10] = target: T1, Heat shock protein HSP90; assay: Inhibition of HSP90 in human SK-BR-3 cells assessed as decrease in HER2 level at 5 to 20 uM incubated for 48 hrs by Western blot analysis; assay type: cell-based; details: dose 5-20 µM; procedure, shortened: as §2
[11] = target: T1, Heat shock protein HSP90; assay: Inhibition of HSP90 in human SK-BR-3 cells assessed as decrease in CDK4 level at 5 to 20 uM incubated for 48 hrs by Western blot analysis; assay type: cell-based; details: dose 5-20 µM; procedure, shortened: as §2
[12] = system: MCF7; assay: Induction of apoptosis in human MCF7 cells assessed as increase in cleaved pro-caspase-8 level at 10 to 20 uM incubated for 48 hrs by Western blot analysis; assay type: functional, cell-based; details: dose 10-20 µM
Procedure, shortened: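 Cells exposed 48 h (DMSO vehicle control); trypsinized, lysed in RIPA with phosphatase/protease inhibitors; 20 μg protein on SDS-PAGE, blotted, blocked 5% milk 1 h; primary antibodies 1:1000 overnight at 4 °C, GAPDH 1:10000 as loading control; HRP secondary 1:1000–1:5000; ECL detection.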

[13] = system: MCF7; assay: Antiproliferative activity against human MCF7 cells assessed as inhibition of cell viability at 20 uM measured after 48 hrs by MTT assay relative to control; assay type: functional
[14] = system: MCF7; assay: Induction of apoptosis in human MCF7 cells assessed as necrotic cells at 20 uM incubated for 36 hrs by Annexin V/PI staining based flow cytometry (reference value: 2.30 %); assay type: functional
[15] = system: MCF7; assay: Induction of apoptosis in human MCF7 cells assessed as viable cells at 20 uM incubated for 36 hrs by Annexin V/PI staining based flow cytometry (reference value: 90.5 %); assay type: functional; details: read-out: Activity
[16] = Selectivity index, ratio of IC50 for HEK293T cells to IC50 for human MCF7 cells; assay type: toxicity; details: HEK293T cells versus MCF7 cells, read-out: Ratio IC50
Procedure, shortened: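 Viability of 293T and MCF-7 cells was measured by MTT assay, and IC50 was fitted by non-linear regression. The selectivity index is the 293T IC50 divided by the MCF-7 IC50.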

[17] = system: MCF7; assay: Induction of apoptosis in human MCF7 cells assessed as viable cells at 5 uM incubated for 36 hrs by Annexin V/PI staining based flow cytometry (reference value: 90.5 %); assay type: functional; details: read-out: Activity
[18] = system: MCF7; assay: Effect on HSF-1 level in human MCF7 cells assessed as nuclear accumulation at 10 uM incubated for 36 hrs by DAPI staining based immunofluorescence analysis; assay type: functional, cell-based
Procedure, shortened: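 Cells treated 36 h with DMSO vehicle control, then fixed with 4% paraformaldehyde 15 min, permeabilized with 0.2% Triton X-100 5 min, blocked with 3% BSA 15 min; primary antibody then fluorescent secondary antibody, each 1 h at room temperature; HSP70 green, HSF-1 red, nuclei DAPI; imaged by fluorescence microscopy.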

[19] = system: MCF7; assay: Induction of apoptosis in human MCF7 cells assessed as late apoptotic cells at 20 uM incubated for 36 hrs by Annexin V/PI staining based flow cytometry (reference value: 6.02 %); assay type: functional
[20] = system: SK-BR-3; assay: Antiproliferative activity against human SK-BR-3 cells assessed as inhibition of cell viability measured after 48 hrs by MTT assay; assay type: functional, cell-based; details: SK-BR-3, 48 h; procedure, shortened: as §1
[21] = target: T1, Heat shock protein HSP90; assay: Competitive binding affinity to N-terminal HSP90 (unknown origin) at 0.03 to 16 uM incubated for 3 hrs in presence of FITC-GA by fluorescence polarization assay; assay type: protein assay; details: dose 0.03-16 µM
Procedure, shortened: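 Competition against FITC-geldanamycin (5 nM) for HSP90α (10 nM) in reaction buffer with 1% BSA, DMSO <1%; compounds at 0.03–16.0 μM final; 3 h at room temperature; fluorescence polarization read at ex 485/em 530 nm; activity% = (FPdrug − FPbackground)/(FPenzyme − FPbackground) × 100, curve-fitted.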

[22] = system: SK-BR-3; assay: Induction of apoptosis in human SK-BR-3 cells assessed as early apoptotic cells at 5 uM incubated for 36 hrs by Annexin V/PI staining based flow cytometry (reference value: 2.73 %); assay type: functional
[23] = system: SK-BR-3; assay: Induction of apoptosis in human SK-BR-3 cells assessed as late apoptotic cells at 5 uM incubated for 36 hrs by Annexin V/PI staining based flow cytometry (reference value: 4.95 %); assay type: functional
[24] = system: MCF7; assay: Induction of apoptosis in human MCF7 cells assessed as necrotic cells at 5 uM incubated for 36 hrs by Annexin V/PI staining based flow cytometry (reference value: 2.30 %); assay type: functional
[25] = system: SK-BR-3; assay: Induction of apoptosis in human SK-BR-3 cells assessed as necrotic cells at 20 uM incubated for 36 hrs by Annexin V/PI staining based flow cytometry (reference value: 1.89 %); assay type: functional
[26] = system: MCF7; assay: Induction of apoptosis in human MCF7 cells assessed as late apoptotic cells at 5 uM incubated for 36 hrs by Annexin V/PI staining based flow cytometry (reference value: 6.02 %); assay type: functional

Work on `CN1CCN(/C=C/C(=O)/C=C/c2cccc(O[Si](C)(C)C(C)(C)C)c2)CC1` yielded an Activity [1] of 21.7%, an Activity [2] of 47.7% and an IC50 [3] of 7.85 µM. For the same compound, the viability at 10 µM [4] was 65.6%, the Activity [5] was 10.1% and the Activity [6] was 1.58%. The Activity [7] was 2.6%, the inhibition [8] was “Active” and the viability at 10 µM [9] was 86.9%. The inhibition [10] was “Active”, the inhibition [11] was “Active” and the Activity [12] was “Active”. It also gave an inhibition at 20 µM [13] of over 50%, an Activity [14] of 16.2% and a viability at 20 µM [15] of 51.7%. The selectivity ratio [16] was about 4.2, the viability at 5 µM [17] was 80% and the Activity [18] was “inactive”. For the same compound, the Activity [19] was 28.4%, the IC50 [20] was 12.1 µM and the Activity [21] was “inactive”. For the same compound, the Activity [22] was 2.76%, the Activity [23] was 5.82% and the Activity [24] was 8.45%. For the same compound, the Activity [25] was 3.13% and the Activity [26] was 9.96%.
